Publication PMC6482079 (European journal of pharmaceutical sciences : official …, 2019)
Several values for one entry are separate records, joined by “and”; a condition that tells them apart may be missing. Identical values can stand only once.

Legend:
A/WSN/33 (H1N1) [1] = experiment: Time-of-addition experiment in MDCK cells; format: cell-based, influenza A virus; settings: NMS-873 1.8 μM; for antiviral activity when added at 8 h post infection / effect on virus replication when present before or during infection: oseltamivir carboxylate 1 μM
in vitro = settings: dog
A549 cells = experiment: Cellular cytotoxicity in A549 cells; format: cell-based, human; settings: 3 μM
Outline: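 A549 human alveolar epithelial cells were incubated with serial concentrations of the test compound, up to 3 μM, for 24 or 48 h. Cell viability was then measured by neutral red uptake.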

[2] = test system: influenza vRNPs (NP) nuclear export; format: cell-based, influenza A virus
A/WSN/33 (H1N1) [3] = format: cell-based, influenza A virus
[4] = test system: A/WSN/33 (H1N1) viral proteins; format: cell-based, influenza A virus
[5] = test system: influenza A and B viruses; experiment: Plaque reduction assay, summary over the tested panel of viruses; format: cell-based; settings: Influenza A virus, read-out: EC50 values against these viruses
MDCK cells = MDCK cells treated for 48 h
[6] = test system: A/Washington/29/2009 (H1N1); format: cell-based, influenza A virus; settings: NMS-873 1 or 3 μM, oseltamivir carboxylate 1 μM
[7] = test system: B/Wisconsin/1/2010 (Yamagata); experiment: Viral titer reduction at high MOI; format: cell-based, influenza B virus; settings: both 12 h p.i. and 24 h p.i., MOI of 1, MDCK

Row | SMILES | antiviral efficacy when added at 6 h post infection (A/WSN/33 (H1N1) [1]) | antiviral activity when added at 8 h post infection (A/WSN/33 (H1N1) [1]) | effect on virus replication when present before or during infection (A/WSN/33 (H1N1) [1]) | CC50 (in vitro) [nM] | cytotoxicity at highest drug concentration tested (A549 cells) | NP subcellular localization [2] | virus entry and NP nuclear import [2] | reduction of viral titer (A/WSN/33 (H1N1) [3]) | levels of other viral proteins PA, PB1, HA and NS1 [4] | protein expression levels of M1 and NP [4] | EC50 [5] [nM] | concentration up to which no cellular cytotoxicity was observed (MDCK cells) | antiviral activity (viral titer) [6] | reduction of viral titer ([7]; 1 μM) | inhibition of virus (viral titer) ([7]; 3 μM)
1 | Cc1cc(OCc2nnc(SC3CCCC3)n2-c2cccnc2)ccc1-c1ccc(S(C)(=O)=O)cc1 [NMS-873] | dramatically decreased | completely abolished | no antiviral activity was observed | 2720 ± 30 | not cytotoxic | NP largely accumulated in the nucleus | neither affected the virus entry nor NP nuclear import | 1.3–1.4 log10 units and 2.2–3.1 log10 units | broadly reduced | significantly reduced | 28 to 56 | up to 1.85 μM | potent antiviral activity | more than 1.8 log10 units | completely inhibited
2 | CCC(CC)O[C@@H]1C=C(C(=O)O)C[C@H](N)[C@H]1NC(C)=O [Oseltamivir carboxylate] |  | potent inhibition | no effect |  |  |  |  | 2.1–2.5 log10 units |  |  |  |  |  |  | 
